Assay outcomes as filed in PubChem BioAssay.
Dynein transport = blocks dynein driven cargo transport along microtubules; hit rate 0.47% among 220,000; AID 1381; z-score, hits read low; 3617.4 mouse cells, GR-EGFP nuclear translocation imaging; test concentration mostly 20 µM; stimulated with dexamethasone, 1 µM; hits give low values;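 active = plate z-score of nuclear minus cytoplasmic receptor signal below a set negative limit, without overly bright fluorescence or cell loss, cut at about -3.5 in these data, passing the limit was not always enough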;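 also: z-score of nuclear minus cytoplasmic ring GR-EGFP intensity difference per well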
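Schedule: 48 h induction, then 1 h compound, then 30 min agonist, 37 °C. Buffer or medium: tetracycline-free induction medium containing charcoal-stripped FBS. Reagent: 1.0 µM final dexamethasone stimulus. Evaluation: nuclear versus cytoplasmic GR-EGFP signal, averaged per well. Signal: high-content fluorescence imaging after fixation.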
B2AR ag = activates human beta-2 adrenergic receptor causing internalization; hit rate 0.43% among 340,000; response, % (no concentration beside the values); Am2.2-beta2AR cells, FAP receptor internalization, flow cytometry; AID 504454;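 active = response above a set limit, near 3 SD of response in nonfluorescent compounds, cut at about 42% in these data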
Target sequence (P07550 whole entry, looked up): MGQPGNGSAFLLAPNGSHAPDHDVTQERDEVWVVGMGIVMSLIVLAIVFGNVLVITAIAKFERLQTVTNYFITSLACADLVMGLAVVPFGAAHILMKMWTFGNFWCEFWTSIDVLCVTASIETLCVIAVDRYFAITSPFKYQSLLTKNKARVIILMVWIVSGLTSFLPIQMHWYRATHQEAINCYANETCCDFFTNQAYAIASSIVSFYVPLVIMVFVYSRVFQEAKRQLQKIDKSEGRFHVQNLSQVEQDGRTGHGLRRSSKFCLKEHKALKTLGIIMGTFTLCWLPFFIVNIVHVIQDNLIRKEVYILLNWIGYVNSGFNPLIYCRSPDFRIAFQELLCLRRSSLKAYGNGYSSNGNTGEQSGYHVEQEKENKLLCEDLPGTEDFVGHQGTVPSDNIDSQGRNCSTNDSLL
ATG4B inhibitor = ATG4B (human) cysteine protease inhibition; ATG4B cleavage of LC3-PLA2, NBD-HPC fluorescence, 1 h; inhibition, % at 8.33 µM; hit rate 0.51% among 340,000; Q9Y4P1; in the data active = inhibition above about 40%
MEKK3 PB1 HTS = MEKK3-MEK5 PB1 interaction, increase or decrease; binding response (% of control), % at 10 µM; hit rate 1.4% among 290,000; bead-based flow cytometry, Alexa488-MEK5 binding to MEKK3; actives lie on both sides; 0 = blocked by unlabeled MEK5, 100 = vehicle; Q99759; AID 1529;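 active = binding response more than 3 SD above or below the average of its plate-row segment, actives on both sides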;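 also: Alexa488 bead fluorescence after subtracting the streptavidin-only scavenger bead signal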
MEKK2 WT-MEK5 = raises or lowers MEK5 binding to wildtype human MEKK2 PB1 domain. bead flow cytometry, Alexa488-MEK5 binding to MEKK2 WT; actives lie on both sides. binding response (% of control), % at 10 µM. hit rate 1.1% among 290,000. Q9Y2U5; in the data active = binding response below about 67% or above about 130%
MEKK2 mut-MEK5 = signal of MEK5 binding to mutant human MEKK2 PB1 domain | AID 1530 | hit rate 0.35% among 290,000 | bead flow cytometry, Alexa488-MEK5 binding to MEKK2 mutant | percent response, % at 10 µM; in the data active = percent response above about 24%, passing the limit was not always enough
MEKK2wt confirm = raises or lowers MEK5 binding to wildtype human MEKK2, retest; binding response (% of control), % at 10 µM; hit rate 2.4% among 5,900; AID 1892; bead flow cytometry, Alexa488-MEK5 binding to MEKK2 WT; actives lie on both sides; shares compounds with MEKK3 PB1 HTS; in the data active = binding response below about 16% or above about 210%; inactive = in between
MEKK2mut confirm = signal of MEK5 binding to mutant human MEKK2, retest; shares compounds with MEKK3 PB1 HTS; bead flow cytometry, Alexa488-MEK5 binding to MEKK2 mutant; percent response, % at 10 µM; hit rate 2% among 5,900; AID 1893; in the data active = percent response mostly above about 71%, no sharp cut-off; inactive = mostly below about 38%;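 also: higher means compound restores mutant binding toward wildtype level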
MEKK3-MEK5 inh = MEKK3-MEK5 PB1 inhibition, single concentration confirmation; shares compounds with MEKK3 PB1 HTS; hit rate 1.8% among 5,900; binding response (% of control), % at 10 µM; bead flow cytometry, Alexa488-MEK5 binding to MEKK3; hits give low values; AID 1894;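 active = binding response below 72% of control, or above a set upper limit, though filed actives all read lower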;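 also: lower values mean stronger disruption of MEK5 binding to MEKK3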
B2AR ag CP1 = activates human beta-2 adrenergic receptor; percent response (surface receptor), % at 10 µM; hit rate 25% among 1,100; Am2.2-beta2AR cells, FAP surface receptor, flow cytometry; hits give low values; shares compounds with B2AR ag;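 active = surface receptor percent response at or below 58%, roughly 3 SD from nonfluorescent compounds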
FAP fluor counter = flagged in Am2.2 fluorescence counterscreen for beta-2AR agonists; 1,100 tested, under 10 active; calls only at 10 µM; Am2.2 cells, FAP fluorogen flow cytometry; hits give low values; AID 588765; shares compounds with B2AR ag;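 active = percent response below a set limit in fluorescence channel 1 and below 50% in channel 8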
ATG4B confirm = confirmation of human ATG4B inhibitors. shares compounds with ATG4B inhibitor. ATG4B protease fluorescent substrate cleavage assay. inhibition, % at 8.33 µM. hit rate 92% among 320. AID 504757; in the data active = inhibition above about 39%
PLA2 counter = PLA2 (human) inhibition in ATG4B counter-screen; hit rate 66% among 1,600; purified PLA2, NBD-C6-HPC fluorescence, 45 min; shares compounds with ATG4B inhibitor; inhibition, % at 8.33 µM; in the data active = inhibition above about 50%
Of the large screens only hits and unclear results are named; the others gave an inactive call (follow-up assays come after a bar, where shown); [ ] = another dose, or the depositor's remark. Hits are enriched below; roughly 2.9% of the tested compounds scored in any of these assays.

CC1Sc2ccc(S(=O)(=O)CCC(=O)N3CCN(c4ccccc4F)CC3)cc2NC1=O (stereo not drawn)	none (no result: Dynein transport)
COc1ccc(CCNC(=O)CC2Nc3cc(C)c(C)cc3NC2=O)cc1OC (stereo not drawn)	MEKK3 PB1 HTS 0.0[inhibitor], MEKK2 WT-MEK5 1.0[inhibitor] | MEKK2wt confirm inactive | MEKK2mut confirm inactive | MEKK3-MEK5 inh inactive
COc1ccc(C(CCNCc2ccc(OC(C)C)cc2)c2ccccc2OC)cc1 (stereo not drawn)	MEKK2 WT-MEK5 199, MEKK2 mut-MEK5 40 (no result: Dynein transport) | MEKK2wt confirm inactive | MEKK2mut confirm 70 | MEKK3-MEK5 inh inactive | B2AR ag CP1 54 | FAP fluor counter inactive
O=c1[nH]cc(I)cc1I	MEKK3 PB1 HTS 37[inhibitor], MEKK2 WT-MEK5 38[inhibitor] | MEKK2wt confirm inactive | MEKK2mut confirm inactive | MEKK3-MEK5 inh inactive
COc1ccc2c(-c3ccccc3)cc(SCC(N)=O)nc2c1	ATG4B inhibitor 58, MEKK2 WT-MEK5 9.0[inhibitor], MEKK2 mut-MEK5 115 | MEKK2wt confirm inactive | MEKK2mut confirm inactive | MEKK3-MEK5 inh inactive | PLA2 counter 57
Cc1cc(C(=O)CN2C(=O)CN(C)C2=O)c(C)n1-c1cccc(S(=O)(=O)N2CCOCC2)c1	none
O=c1cc(-c2c(F)c(F)c(F)c(F)c2F)oc2ccccc12	none
Cc1sc2nc(C(C)C)nc(SCC(=O)NCc3ccco3)c2c1C	ATG4B inhibitor 42, MEKK3 PB1 HTS -1.0[inhibitor], MEKK2 WT-MEK5 -6.0[inhibitor] | MEKK2wt confirm inactive | MEKK2mut confirm inactive | MEKK3-MEK5 inh inactive | ATG4B confirm 50 | PLA2 counter inactive
Cc1ccc(Cn2c(=N)n(CC(=O)c3ccc([N+](=O)[O-])cc3)c3ccccc32)cc1	B2AR ag 99.6, MEKK2 WT-MEK5 153.0, MEKK2 mut-MEK5 60.0 | MEKK2wt confirm inactive | MEKK2mut confirm inactive | MEKK3-MEK5 inh inactive | B2AR ag CP1 23.1 | FAP fluor counter active
CC(=O)c1cccc(CN2CCc3ccc(NC(=O)C4CCCO4)cc3C2)c1 (stereo not drawn)	none (no result: Dynein transport)
Oc1ccc2ccccc2c1CN1CCN(C/C=C/c2ccccc2)CC1	MEKK2 WT-MEK5 140, MEKK2 mut-MEK5 25 (no result: Dynein transport) | MEKK2wt confirm inactive | MEKK2mut confirm inactive | MEKK3-MEK5 inh inactive
CC(Sc1nc(-c2ccccc2)cc(C(F)(F)F)n1)C(=O)N1CCC(C(N)=O)CC1 (stereo not drawn)	MEKK3 PB1 HTS 75.0[inhibitor] | MEKK2wt confirm inactive | MEKK2mut confirm inactive | MEKK3-MEK5 inh inactive | B2AR ag CP1 inactive | FAP fluor counter inactive
COc1ccc(CCC(C)Nc2cccc(F)c2)cc1 (stereo not drawn)	none
Cc1ccc(C(=O)NCC(=O)N2CCCN(C)CC2)cc1C	none (no result: Dynein transport, MEKK3 PB1 HTS, MEKK2 WT-MEK5, MEKK2 mut-MEK5)
N#Cc1ccccc1NC(=O)CSc1ccc([N+](=O)[O-])cn1	none
